Assay results reported in ChEMBL document CHEMBL4229344 (Eur J Med Chem, 2018).

How the values were obtained:
[1] = target: Mast/stem cell growth factor receptor Kit (Homo sapiens, UniProt P10721); assay: Inhibition of TEL-fused c-KIT (unknown origin) expressed in mouse BA/F3 cells assessed as growth inhibition after 72 hrs by CellTiter-Glo or CCK-8 assay; assay type: cell-based
Summary of the method: (§1)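 Parental BaF3 or IL-3-independent TEL-kinase BaF3 lines, made by retroviral infection and puromycin selection, grown in RPMI 1640 with 10% FBS. Cells seeded at 1–3 × 10^4 cells/mL with serial compound concentrations for 72 h. Viability read by CellTiter-Glo luminescence or CCK-8 absorbance at 450/655 nm and normalised to DMSO. GI50 obtained by triplicate testing with linear regression. Selectivity is the ratio of the two GI50 values.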

[2] = Cytotoxicity against mouse BA/F3 cells after 72 hrs by CellTiter-Glo or CCK-8 assay; assay type: cell-based, BaF3; summary of the method: as §1
[3] = target: Vascular endothelial growth factor receptor 2 (Homo sapiens) (UniProt P35968)
Chain of Vascular endothelial growth factor receptor 2 (Homo sapiens) (P35968 whole entry): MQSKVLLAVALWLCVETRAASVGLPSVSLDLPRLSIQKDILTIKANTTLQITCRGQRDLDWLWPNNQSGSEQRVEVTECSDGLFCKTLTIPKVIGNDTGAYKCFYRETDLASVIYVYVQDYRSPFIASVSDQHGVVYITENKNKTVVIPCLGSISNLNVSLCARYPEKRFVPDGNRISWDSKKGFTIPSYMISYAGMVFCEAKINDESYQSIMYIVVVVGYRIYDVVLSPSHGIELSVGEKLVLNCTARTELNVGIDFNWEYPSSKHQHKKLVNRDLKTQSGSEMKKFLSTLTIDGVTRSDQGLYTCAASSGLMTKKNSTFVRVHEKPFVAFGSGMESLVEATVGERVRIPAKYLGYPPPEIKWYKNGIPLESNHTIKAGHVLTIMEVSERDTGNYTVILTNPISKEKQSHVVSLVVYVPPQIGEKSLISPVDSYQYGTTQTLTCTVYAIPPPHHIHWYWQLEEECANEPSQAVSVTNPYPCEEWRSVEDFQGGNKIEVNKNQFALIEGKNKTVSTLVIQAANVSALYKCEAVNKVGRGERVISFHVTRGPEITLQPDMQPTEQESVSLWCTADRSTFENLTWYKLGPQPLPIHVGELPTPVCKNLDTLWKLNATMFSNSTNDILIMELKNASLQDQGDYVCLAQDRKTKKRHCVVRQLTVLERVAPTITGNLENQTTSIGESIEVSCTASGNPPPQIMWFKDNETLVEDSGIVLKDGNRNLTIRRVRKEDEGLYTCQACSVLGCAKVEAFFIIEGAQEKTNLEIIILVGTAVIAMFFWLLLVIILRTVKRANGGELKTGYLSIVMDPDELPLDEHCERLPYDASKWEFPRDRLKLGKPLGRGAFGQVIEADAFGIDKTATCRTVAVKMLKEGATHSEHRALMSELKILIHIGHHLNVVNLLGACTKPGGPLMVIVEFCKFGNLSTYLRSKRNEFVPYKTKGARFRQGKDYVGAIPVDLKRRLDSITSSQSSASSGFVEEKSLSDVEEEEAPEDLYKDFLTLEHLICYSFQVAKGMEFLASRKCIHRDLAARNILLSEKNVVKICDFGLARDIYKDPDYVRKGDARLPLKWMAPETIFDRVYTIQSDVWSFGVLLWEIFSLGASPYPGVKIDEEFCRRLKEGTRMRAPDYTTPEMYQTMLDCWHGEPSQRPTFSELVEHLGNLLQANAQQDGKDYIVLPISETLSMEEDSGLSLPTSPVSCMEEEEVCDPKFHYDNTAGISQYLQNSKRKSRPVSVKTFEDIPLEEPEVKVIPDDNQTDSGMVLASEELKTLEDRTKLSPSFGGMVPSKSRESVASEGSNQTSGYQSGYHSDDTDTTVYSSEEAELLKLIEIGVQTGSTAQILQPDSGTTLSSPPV

[4] = target: Platelet-derived growth factor receptor alpha (Homo sapiens, UniProt P16234)
Chain of Platelet-derived growth factor receptor alpha (P16234 whole entry, the tested form may be a part): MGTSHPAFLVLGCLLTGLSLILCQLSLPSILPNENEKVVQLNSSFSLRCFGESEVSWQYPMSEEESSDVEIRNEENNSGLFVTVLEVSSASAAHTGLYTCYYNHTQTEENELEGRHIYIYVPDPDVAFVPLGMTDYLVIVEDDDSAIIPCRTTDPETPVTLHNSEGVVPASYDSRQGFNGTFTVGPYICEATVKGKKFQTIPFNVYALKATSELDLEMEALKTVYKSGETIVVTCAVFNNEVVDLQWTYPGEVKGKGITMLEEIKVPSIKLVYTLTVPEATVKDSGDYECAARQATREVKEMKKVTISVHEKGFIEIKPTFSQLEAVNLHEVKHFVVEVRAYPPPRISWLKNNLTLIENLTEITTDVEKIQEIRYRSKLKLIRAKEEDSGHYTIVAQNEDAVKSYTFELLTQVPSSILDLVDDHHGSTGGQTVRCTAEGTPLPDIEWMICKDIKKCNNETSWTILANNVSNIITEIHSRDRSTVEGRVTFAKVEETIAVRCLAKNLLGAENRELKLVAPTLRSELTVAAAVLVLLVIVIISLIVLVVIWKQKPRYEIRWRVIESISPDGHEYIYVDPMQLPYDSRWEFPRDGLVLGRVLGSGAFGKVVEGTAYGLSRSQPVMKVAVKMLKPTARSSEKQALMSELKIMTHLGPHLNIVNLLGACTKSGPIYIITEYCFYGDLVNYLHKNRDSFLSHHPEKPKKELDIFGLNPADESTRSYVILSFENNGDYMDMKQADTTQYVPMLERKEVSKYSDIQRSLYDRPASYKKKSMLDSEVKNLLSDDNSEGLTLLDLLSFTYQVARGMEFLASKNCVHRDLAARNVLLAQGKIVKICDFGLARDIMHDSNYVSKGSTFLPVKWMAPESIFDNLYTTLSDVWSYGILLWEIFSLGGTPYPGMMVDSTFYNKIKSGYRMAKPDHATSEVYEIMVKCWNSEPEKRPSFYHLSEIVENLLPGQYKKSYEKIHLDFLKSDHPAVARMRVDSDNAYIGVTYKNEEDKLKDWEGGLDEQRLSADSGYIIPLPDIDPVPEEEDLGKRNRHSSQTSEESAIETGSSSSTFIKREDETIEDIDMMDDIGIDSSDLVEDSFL

[5] = target: Platelet-derived growth factor receptor beta (Homo sapiens, UniProt P09619); assay: Inhibition of TEL-fused PDGFRbeta (unknown origin) expressed in mouse BA/F3 cells assessed as growth inhibition after 72 hrs by CellTiter-Glo or CCK-8 assay; assay type: cell-based; summary of the method: as §1
Chain of Platelet-derived growth factor receptor beta (P09619 whole entry, the tested form may be a part): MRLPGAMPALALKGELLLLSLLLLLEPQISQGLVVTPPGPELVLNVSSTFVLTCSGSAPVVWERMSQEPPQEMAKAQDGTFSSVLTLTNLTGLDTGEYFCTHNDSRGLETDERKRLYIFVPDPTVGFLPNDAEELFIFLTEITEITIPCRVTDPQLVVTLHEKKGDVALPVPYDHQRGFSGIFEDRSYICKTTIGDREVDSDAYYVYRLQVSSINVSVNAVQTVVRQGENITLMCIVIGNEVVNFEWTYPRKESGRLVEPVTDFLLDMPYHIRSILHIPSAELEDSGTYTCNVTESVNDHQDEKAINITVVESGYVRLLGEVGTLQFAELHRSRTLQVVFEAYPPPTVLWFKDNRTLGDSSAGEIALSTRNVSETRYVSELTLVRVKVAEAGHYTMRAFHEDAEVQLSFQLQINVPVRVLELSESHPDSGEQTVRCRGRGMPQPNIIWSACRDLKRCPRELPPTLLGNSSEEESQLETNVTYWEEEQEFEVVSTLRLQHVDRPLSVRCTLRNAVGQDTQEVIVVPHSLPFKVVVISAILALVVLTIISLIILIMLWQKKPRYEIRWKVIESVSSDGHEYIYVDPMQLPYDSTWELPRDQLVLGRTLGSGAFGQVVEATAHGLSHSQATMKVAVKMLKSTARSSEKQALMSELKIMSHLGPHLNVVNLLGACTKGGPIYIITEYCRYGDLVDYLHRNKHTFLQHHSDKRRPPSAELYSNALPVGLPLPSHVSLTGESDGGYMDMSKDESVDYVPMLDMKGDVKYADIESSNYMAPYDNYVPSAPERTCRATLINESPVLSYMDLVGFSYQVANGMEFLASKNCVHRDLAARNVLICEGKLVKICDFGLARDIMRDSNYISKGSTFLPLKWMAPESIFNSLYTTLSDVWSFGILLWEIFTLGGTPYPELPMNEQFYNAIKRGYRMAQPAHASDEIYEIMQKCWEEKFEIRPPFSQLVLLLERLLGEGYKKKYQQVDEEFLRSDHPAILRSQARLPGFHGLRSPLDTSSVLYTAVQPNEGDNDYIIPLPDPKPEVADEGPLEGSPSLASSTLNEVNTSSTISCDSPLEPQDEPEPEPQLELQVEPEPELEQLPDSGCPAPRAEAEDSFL

Homo sapiens = species: Homo sapiens; assay: Selectivity index, ratio of GI50 for TEL-fused PDGFRbeta (unknown origin) expressed in mouse BA/F3 cells to GI50 for TEL-fused PDGFRalpha (unknown origin) expressed in mouse BA/F3 cells; assay type: cell-based; summary of the method: as §1

Chain of Mast/stem cell growth factor receptor Kit (P10721 whole entry, the tested form may be a part): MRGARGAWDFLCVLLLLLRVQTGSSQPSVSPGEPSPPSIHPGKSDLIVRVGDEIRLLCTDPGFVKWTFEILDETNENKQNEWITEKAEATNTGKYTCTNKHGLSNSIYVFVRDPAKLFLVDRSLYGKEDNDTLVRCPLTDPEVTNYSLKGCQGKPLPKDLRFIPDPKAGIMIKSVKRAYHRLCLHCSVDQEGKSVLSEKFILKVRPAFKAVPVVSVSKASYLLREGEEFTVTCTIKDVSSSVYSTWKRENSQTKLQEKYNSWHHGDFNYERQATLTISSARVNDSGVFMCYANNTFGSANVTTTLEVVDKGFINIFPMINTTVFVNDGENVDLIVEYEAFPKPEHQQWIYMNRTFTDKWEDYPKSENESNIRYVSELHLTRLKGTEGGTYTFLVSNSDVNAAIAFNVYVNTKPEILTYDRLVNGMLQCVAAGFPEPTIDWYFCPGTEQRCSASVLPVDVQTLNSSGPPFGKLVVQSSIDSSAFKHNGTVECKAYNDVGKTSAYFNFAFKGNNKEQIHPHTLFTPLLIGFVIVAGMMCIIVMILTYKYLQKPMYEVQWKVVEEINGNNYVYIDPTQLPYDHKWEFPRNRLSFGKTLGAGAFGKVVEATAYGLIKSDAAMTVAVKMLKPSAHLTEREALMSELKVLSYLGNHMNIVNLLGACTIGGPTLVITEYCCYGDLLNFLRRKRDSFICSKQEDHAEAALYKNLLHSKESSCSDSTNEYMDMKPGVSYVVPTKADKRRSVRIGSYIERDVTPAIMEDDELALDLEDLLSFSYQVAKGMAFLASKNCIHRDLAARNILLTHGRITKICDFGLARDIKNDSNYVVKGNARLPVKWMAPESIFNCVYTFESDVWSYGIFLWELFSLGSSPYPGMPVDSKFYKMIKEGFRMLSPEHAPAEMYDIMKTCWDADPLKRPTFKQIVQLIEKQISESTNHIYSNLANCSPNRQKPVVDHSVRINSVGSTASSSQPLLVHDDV

Structure (SMILES)	GI50 [1] [nM]	GI50 at 72 h [2] [nM]	GI50 [3] [nM]	GI50 [4] [nM]	GI50 [5] [nM]	RatioGI50 (Homo sapiens)
Cc1ccc(NC(=O)c2ccc(CNC(=O)c3cccnc3)c(C(F)(F)F)c2)cc1Nc1nccc(-c2cccnc2)n1	66	8330	3410	5	82	–
CCC(=O)Nc1ccc(C(=O)Nc2ccc(C)c(Nc3nccc(-c4cccnc4)n3)c2)cc1	4940	> 10000	6270	12	888	–
Cc1ccc(NC(=O)c2ccc(CN(CCN(C)C)C(=O)c3cccs3)cc2)cc1Nc1nccc(-c2cccnc2)n1	> 10000	> 10000	> 10000	56	207	–
Cc1ccc(NC(=O)c2ccc(CNCCN(C)C)cc2)cc1Nc1nccc(-c2cccnc2)n1	5000	> 10000	4880	24	125	–
Cc1ccc(NC(=O)c2ccc(CN(CCO)C(=O)CN(C)C)cc2)cc1Nc1nccc(-c2cccnc2)n1	> 10000	> 10000	> 10000	363	3880	–
C=CC(=O)NCc1ccc(C(=O)Nc2ccc(C)c(Nc3nccc(-c4cccnc4)n3)c2)cc1	> 10000	> 10000	–	–	155	–
Cc1ccc(NC(=O)c2ccc(CN(CCN(C)C)C(=O)CN(C)C)cc2)cc1Nc1nccc(-c2cccnc2)n1	> 10000	> 10000	> 10000	120	9200	–
CCN(CC)CCN(Cc1ccc(C(=O)Nc2ccc(C)c(Nc3nccc(-c4cccnc4)n3)c2)cc1)C(=O)c1cccnc1	> 10000	> 10000	> 10000	33	699	–
CCC(=O)NCc1cccc(C(=O)Nc2ccc(C)c(Nc3nccc(-c4cccnc4)n3)c2)c1	2920	4750	3220	15	221	–
C=CC(=O)N(CCC(C)C)Cc1ccc(C(=O)Nc2ccc(C)c(Nc3nccc(-c4cccnc4)n3)c2)cc1	3940	5620	5740	19	230	–
C=CC(=O)Nc1cc(C(=O)Nc2ccc(C)c(Nc3nccc(-c4cccnc4)n3)c2)cc(C(F)(F)F)c1	250	5460	3340	13	98	–
Cc1ccc(NC(=O)c2ccc(CN(CCN(C)C)C(=O)C(C)C)cc2)cc1Nc1nccc(-c2cccnc2)n1	6110	> 10000	8640	39	123	–
C=CC(=O)N(CCN(CC)CC)Cc1ccc(C(=O)Nc2ccc(C)c(Nc3nccc(-c4cccnc4)n3)c2)cc1	5140	5450	4550	344	1100	–
C=CC(=O)Nc1cccc(C(=O)Nc2ccc(C)c(Nc3nccc(-c4cccnc4)n3)c2)c1	1530	2480	1570	8	173	–
C=CC(=O)NCc1ccc(C(=O)Nc2ccc(C)c(Nc3nccc(-c4cccnc4)n3)c2)cc1C(F)(F)F	300	> 10000	> 10000	59	161	–
C=CS(=O)(=O)NCc1ccc(C(=O)Nc2ccc(C)c(Nc3nccc(-c4cccnc4)n3)c2)cc1	580	7710	1560	13	48	–

Structure (SMILES)	GI50 [1] [nM]	GI50 at 72 h [2] [nM]	GI50 [3] [nM]	GI50 [4] [nM]	GI50 [5] [nM]	RatioGI50 (Homo sapiens)
CCC(=O)N(CCN(C)C)Cc1ccc(C(=O)Nc2ccc(C)c(Nc3nccc(-c4cccnc4)n3)c2)cc1	> 10000	> 10000	> 10000	36	504	14
CCC(=O)NCc1ccc(C(=O)Nc2ccc(C)c(Nc3nccc(-c4cccnc4)n3)c2)cc1	6220	> 10000	> 10000	14	201	–
C=CC(=O)NCc1cccc(C(=O)Nc2ccc(C)c(Nc3nccc(-c4cccnc4)n3)c2)c1	4750	> 10000	> 10000	160	244	–
CCC(=O)Nc1cc(C(=O)Nc2ccc(C)c(Nc3nccc(-c4cccnc4)n3)c2)cc(C(F)(F)F)c1	104	> 10000	> 10000	39	231	–
C/C=C/C(=O)N(CCN(C)C)Cc1ccc(C(=O)Nc2ccc(C)c(Nc3nccc(-c4cccnc4)n3)c2)cc1	> 10000	> 10000	8540	54	219	–
C=CC(=O)N(CCN(C)C)Cc1ccc(C(=O)Nc2ccc(C)c(Nc3nccc(-c4cccnc4)n3)c2)cc1	> 10000	> 10000	> 10000	11	350	> 30
Cc1ccc(NC(=O)c2ccc(CN(CCN3CCCC3)C(=O)c3cccnc3)cc2)cc1Nc1nccc(-c2cccnc2)n1	> 10000	> 10000	> 10000	39	934	–
Cc1ccc(NC(=O)c2ccc(CN(CCO)C(=O)c3cccnc3)cc2)cc1Nc1nccc(-c2cccnc2)n1	> 10000	> 10000	> 10000	353	3020	–
CCCC(=O)N(CCN(C)C)Cc1ccc(C(=O)Nc2ccc(C)c(Nc3nccc(-c4cccnc4)n3)c2)cc1	5750	> 10000	4760	25	90	–
Cc1ccc(C(=O)N(CCN(C)C)Cc2ccc(C(=O)Nc3ccc(C)c(Nc4nccc(-c5cccnc5)n4)c3)cc2)cc1	> 10000	> 10000	> 10000	100	240	–
Cc1ccc(NC(=O)c2ccc(CN(CCN(C)C)C(=O)c3ccno3)cc2)cc1Nc1nccc(-c2cccnc2)n1	> 10000	> 10000	> 10000	166	787	–
Cc1ccc(NC(=O)c2ccc(CN(CCN(C)C)C(=O)C3CC3)cc2)cc1Nc1nccc(-c2cccnc2)n1	> 10000	> 10000	> 10000	112	437	–
Cc1ccc(NC(=O)c2ccc(NC(=O)c3cccnc3)cc2)cc1Nc1nccc(-c2cccnc2)n1	426	1700	882	13	583	–
Cc1ccc(NC(=O)c2ccc(CN(CCN(C)C)C(=O)C(C)(C)C)cc2)cc1Nc1nccc(-c2cccnc2)n1	2530	> 10000	5480	17	61	–
C=CC(=O)Nc1ccc(C(=O)Nc2ccc(C)c(Nc3nccc(-c4cccnc4)n3)c2)cc1	2940	5600	2030	–	757	–
Cc1ccc(NC(=O)c2ccc(CNC(=O)c3cccnc3)cc2)cc1Nc1nccc(-c2cccnc2)n1	216	1120	348	14	341	–
